Active and inactive are the calls of the source. The calls are words filed in the database; no cut-off is given here.

Results on 10 compounds are retold here after ChEMBL document CHEMBL1139303, “One-pot synthesis of 5-phenylimino, 5-thieno or 5-oxo-1,2,3-dithiazoles and evaluation of their antimicrobial and antitumor activity” (2009).

The subject of assay [1] is Bacillus cereus. In words: Antibacterial activity against Bacillus cereus at 50 ug after 24 hrs by agar diffusion method. Format: functional. The method, boiled down: (§1)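 Bacteria pre-grown 24 h on nutritive agar (tryptone soy agar for E. faecalis, L. inocua) at 37 °C (30 °C for E. faecalis, L. inocua, B. cereus). Agar well diffusion with 50 µg compound in 80% DMSO; 80% DMSO alone as control. Inhibition zone diameter averaged from triplicate, scored 6-9, 9-12, >12 mm.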

In assay [2] the test system is Candida albicans. As to the kind of experiment: Antifungal activity against Candida albicans ATCC 10231 at 50 ug after 24 hrs by agar diffusion method. Format: functional. Put shortly: (§2)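 Yeasts grown on yeast extract peptone dextrose medium at 30 °C for 24 h, then agar well diffusion with 50 µg compound in 80% DMSO; 80% DMSO alone as control. Averaged inhibition zone diameter from triplicate, scored 6-9, 9-12 or >12 mm.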

Assay [3] has as its system Candida tropicalis. In words: Antifungal activity against Candida tropicalis DSM 1346 at 50 ug after 24 hrs by agar diffusion method. Format: functional. Put shortly: as §2
In general terms: In agar diffusion tests the substance spreads into inoculated agar from a disc or well.

The test system of assay [4] is Staphylococcus aureus. As to the kind of experiment: Antibacterial activity against Staphylococcus aureus ATCC 25923 at 50 ug after 24 hrs by agar diffusion method. As to conditions: for zone of inhibition at 50 µg/disc: Staphylococcus aureus, ATCC 25923, 24 h, read-out: IZ. It counts as functional. Put shortly: as §1
The subject of assay [5] is Pseudomonas aeruginosa. As to the kind of experiment: Antibacterial activity against Pseudomonas aeruginosa ATCC 27853 at 50 ug after 24 hrs by agar diffusion method. Format: functional, organism-based. Put shortly: as §1
Assay [6] concerns Nakaseomyces glabratus. In words: Antifungal activity against Candida glabrata DSM6425 at 50 ug after 24 hrs by agar diffusion method. Format: functional. The method, boiled down: as §2
For assay [7], the system named is Pichia kudriavzevii. In words: Antifungal activity against Issatchenkia orientalis DSM6128 at 50 ug after 24 hrs by agar diffusion method. Format: functional, organism-based. The method, boiled down: as §2
Assay [8] relates to Enterococcus faecalis. In words: Antibacterial activity against Enterococcus faecalis CIP 103214 at 50 ug after 24 hrs by agar diffusion method. Format: functional. The method, boiled down:
as §1

Assay [9] deals with Listeria innocua. As to the kind of experiment: Antibacterial activity against Listeria innocua at 50 ug after 24 hrs by agar diffusion method. Format: functional. The method, boiled down: as §1
Assay [10] has as its system Escherichia coli. In words: Antibacterial activity against Escherichia coli ATCC 25922 at 50 ug after 24 hrs by agar diffusion method. Format: functional. The method, boiled down:
as §1

The test system of assay [11] is MDA-MB-231. As to the kind of experiment: Antiproliferative activity against human MDA-MB-231 cells at 10 uM after 72 hrs by MTT assay. Conditions: MDA-MB-231, 72 h. Format: functional. Put shortly: (§3)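 5000 cells per well added to pre-equilibrated medium at 37 °C; compounds from 10^-3 M DMSO stocks, final 10^-5 M. After 72 h, MTT (5 g/L) for 4 h, formazan dissolved in DMSO, OD 550 nm. % growth inhibition vs 1% DMSO medium (0%) and 10% SDS lysis (100%); mean ± SEM, 24 measures, three independent experiments.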

Assay [12] deals with Klebsiella pneumoniae. In words: Antibacterial activity against Klebsiella pneumoniae CIP 53153 at 50 ug after 24 hrs by agar diffusion method. It counts as functional, organism-based. Put shortly: as §1
For assay [13], the system named is MDA-MB-231. As to the kind of experiment: Antiproliferative activity against human MDA-MB-231 cells after 72 hrs by MTT assay. It counts as functional. Conditions: MDA-MB-231, 72 h. Put shortly: as §3
Background: Tetrazolium assays rely on reduction of a dye to a coloured formazan, in cell work by metabolically active cells.

The subject of assay [14] is MCF7. In words: Antiproliferative activity against human MCF7 cells after 72 hrs by MTT assay. Format: functional. Conditions: MCF7, 72 h. Put shortly: as §3

For `Cc1nss/c1=N\c1ccccc1`, the result in assay [1], in assay [2], in assay [3], in assay [4], in [5] and in assay [6] was inactive. In addition, the outcome in [7], in [8], in [9], in assay [10] and in assay [12] was inactive. In [11], at 10 µM the inhibition was 0%. Besides, the GI50 in assay [13] and in assay [14] was more than 10 µM in each case.

Consider `c1ccc(/N=c2\ssnc2-c2cccs2)cc1`, for which the result in assay [1], in [2], in assay [3], in assay [4], in assay [5] and in [6] was inactive. Besides, the result in [7], in [8], in assay [9], in assay [10] and in assay [12] was inactive. The inhibition – broadly, how much of the control response was suppressed – at 10 µM in [11] amounted to 0%. The GI50 in assay [13] and in assay [14] was more than 10 µM throughout.

Turning to `c1ccc(/N=c2\ssnc2-c2cc3ccccc3o2)cc1`, the result in assay [1], in [2], in [3], in assay [4], in assay [5] and in assay [6] was inactive. The outcome in assay [7], in [8], in assay [9], in assay [10] and in [12] was inactive. Further, the inhibition at 10 µM in [11] was determined as 0%. In addition, the GI50 (as a rule, the concentration that inhibits growth by half) is more than 10 µM in assay [13] and 10 µM in [14].

On to `S=c1ssnc1-c1cc2ccccc2o1`, for which the result in assay [1], in assay [2], in assay [3], in assay [4], in assay [5] and in assay [6] was inactive. Further, the outcome in assay [7], in [8], in assay [9], in assay [10] and in assay [12] was inactive. In addition, in assay [11], 10 µM produced 0% inhibition. Moreover, the GI50 in assay [13] and in [14] was more than 10 µM each time.

Turning to `O=[N+]([O-])c1ccc(-c2nss/c2=N\c2ccccc2)cc1`, the result in assay [1], in assay [2], in assay [3], in assay [4], in assay [5] and in assay [6] was inactive. Besides, the outcome in [7], in assay [8], in assay [9], in assay [10] and in assay [12] was inactive. Besides, the inhibition at 10 µM in assay [11] is 0%. The GI50 is more than 10 µM in [13] and 10 µM in assay [14].

Consider `c1ccc(/N=c2\ssnc2-c2ccccc2)cc1`, for which the outcome in assay [1], in assay [2], in assay [3], in assay [5], in assay [6] and in [7] was inactive. The outcome in assay [8], in [9], in [10] and in assay [12] was inactive. The zone of inhibition at 50 µg/disc in assay [4] stood at 6 mm. In assay [11], this compound gave an inhibition at 10 µM of 0%. Moreover, the figures for the GI50 in [13] and in assay [14] were more than 10 µM and 10 µM, respectively.

`Fc1ccc(-c2nss/c2=N\c2ccccc2)cc1`: the result in assay [1], in assay [2], in [3], in [4], in [5] and in assay [6] was inactive. For the same compound, the outcome in assay [7], in assay [8], in [9], in assay [10] and in [12] was inactive. Further, at 10 µM the inhibition in [11] was 0%. For the same compound, the GI50 in assay [13] is more than 10 µM; in [14], 10 µM.

As for `Fc1ccc(-c2nssc2=S)cc1`, the outcome in assay [1], in assay [2], in assay [3], in [4], in [5] and in assay [6] was inactive. For the same compound, the outcome in assay [7], in [8], in assay [9], in assay [10] and in assay [12] was inactive. For the same compound, in assay [11], testing at 10 µM gave an inhibition of 0%. Besides, the GI50 in [13] and in [14] was more than 10 µM throughout.

As to `O=[N+]([O-])c1ccc(-c2nssc2=S)cc1`, the outcome in assay [1], in assay [2], in assay [3], in [5], in assay [6] and in assay [7] was inactive. The result in assay [8], in assay [9], in assay [10] and in assay [12] was inactive. Moreover, the zone of inhibition at 50 µg/disc in assay [4] came to 6 mm. In assay [11], this compound yielded an inhibition at 10 µM of 0%. In addition, the GI50 in assay [13] and in [14] was more than 10 µM each time.

Take `S=c1ssnc1-c1cccs1`: the result in [1], in [2], in assay [3], in assay [4], in [5] and in assay [6] was inactive. Besides, the outcome in [7], in assay [8], in [9], in assay [10] and in assay [12] was inactive. In addition, the inhibition at 10 µM in assay [11] came to 0%. The GI50 in assay [13] and in [14] was more than 10 µM in each case.
